Several values for one entry are separate records, joined by “and”; a condition that tells them apart may be missing. Identical values can stand only once.
Assays:
[1] = system: Fibroblast; assay: Multiplex assay against human fibroblast; format: toxicity, cell-based
Outline: (§1)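 Per cents of healthy-nucleus cells form the tubulin, mitochondrial-mass and membrane-permeability phenotype values. Live cells were stained at seeding with Hoechst33342, BioTracker Green Microtubule Cytoskeleton Dye, MitoTracker Red and Annexin V Alexa Fluor 680. After compound addition they were imaged on a CQ1 microscope at 37°C and 5% CO2, and CellPathfinder machine-learning gating split them into Hoechst high-intensity objects or normal cells, normal cells into healthy, pyknosed or fragmented nuclei, and pyknosed cells into mitotic or apoptotic.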

[2] = system: HEK-293T; assay: Multiplex assay against HEK293T; format: toxicity, cell-based; conditions: human; outline: as §1
[3] = 12 h, 1 µM, compound concentration 1 uM
[4] = 12 h, 10 µM, compound concentration 10 uM
[5] = 24 h, 1 µM, compound concentration 1 uM
[6] = 24 h, 10 µM, compound concentration 10 uM
[7] = 48 h, 1 µM, compound concentration 1 uM
[8] = 48 h, 10 µM, compound concentration 10 uM

## OCCCNc1cc(-c2ccnc(Nc3cccc(Cl)c3)n2)ccn1
[1]; [3]
  Population Apoptotic (%): 58% and 50%
  Population Fragmented Nuclei (%): 15% and 21%
  Population Healthy Nuclei (%): 66% and 53%
  Population Hoechst High Intensity Objects (%): 4% and 6%
  Population Membrane Permeable-Phenotype (%): 0% and 5%
  Population Mitochondria Different-Phenotype (%): 9% and 13%
  Population Mitotic Cells (%): 41% and 50%
  Population Normal (%): 95% and 93%
  Population Pyknosed Nuclei (%): 18% and 24%
  Population Tubulin-Different-Phenotype (%): 52% and 47%
  Total Cell Count: 139 and 138
[1]; [4]
  Population Apoptotic (%): 61% and 52%
  Population Fragmented Nuclei (%): 38% and 65%
  Population Healthy Nuclei (%): 44% and 24%
  Population Hoechst High Intensity Objects (%): 10% and 6%
  Population Membrane Permeable-Phenotype (%): 9% and 20%
  Population Mitochondria Different-Phenotype (%): 25% and 11%
  Population Mitotic Cells (%): 38% and 47%
  Population Normal (%): 89% and 93%
  Population Pyknosed Nuclei (%): 17% and 9%
  Population Tubulin-Different-Phenotype (%): 88% and 84%
  Total Cell Count: 136 and 227
[1]; [5]
  Population Apoptotic (%): 56% and 46%
  Population Fragmented Nuclei (%): 16% and 29%
  Population Healthy Nuclei (%): 65% and 48%
  Population Hoechst High Intensity Objects (%): 2% and 3%
  Population Membrane Permeable-Phenotype (%): 1% and 6%
  Population Mitochondria Different-Phenotype (%): 20% and 10%
  Population Mitotic Cells (%): 43% and 53%
  Population Normal (%): 97% and 96%
  Population Pyknosed Nuclei (%): 17% and 22%
  Population Tubulin-Different-Phenotype (%): 60% and 55%
  Total Cell Count: 136 and 139
[1]; [6]
  Population Apoptotic (%): 80%
  Population Fragmented Nuclei (%): 36% and 63%
  Population Healthy Nuclei (%): 42% and 27%
  Population Hoechst High Intensity Objects (%): 11% and 6%
  Population Membrane Permeable-Phenotype (%): 7% and 12%
  Population Mitotic Cells (%): 20%
  Population Normal (%): 88% and 93%
  Population Pyknosed Nuclei (%): 20% and 9%
  Population Tubulin-Different-Phenotype (%): 86% and 80%
  Total Cell Count: 138 and 218
[1]; [7]
  Population Apoptotic (%): 46% and 37%
  Population Fragmented Nuclei (%): 27% and 36%
  Population Healthy Nuclei (%): 47% and 30%
  Population Hoechst High Intensity Objects (%): 8% and 7%
  Population Membrane Permeable-Phenotype (%): 1% and 5%
  Population Mitochondria Different-Phenotype (%): 20% and 24%
  Population Mitotic Cells (%): 53% and 62%
  Population Normal (%): 91% and 92%
  Population Pyknosed Nuclei (%): 25% and 32%
  Population Tubulin-Different-Phenotype (%): 66% and 45%
  Total Cell Count: 136 and 132
[1]; [8]
  Population Apoptotic (%): 91% and 85%
  Population Fragmented Nuclei (%): 39% and 58%
  Population Healthy Nuclei (%): 39% and 30%
  Population Hoechst High Intensity Objects (%): 14% and 6%
  Population Membrane Permeable-Phenotype (%): 15% and 20%
  Population Mitochondria Different-Phenotype (%): 42% and 20%
  Population Mitotic Cells (%): 8% and 14%
  Population Normal (%): 85% and 93%
  Population Pyknosed Nuclei (%): 21% and 11%
  Population Tubulin-Different-Phenotype (%): 77% and 64%
  Total Cell Count: 134 and 192
[2]; [3]
  Population Apoptotic (%): 66% and 65%
  Population Fragmented Nuclei (%): 9% and 8%
  Population Healthy Nuclei (%): 66% and 74%
  Population Hoechst High Intensity Objects (%): 14% and 11%
  Population Membrane Permeable-Phenotype (%): 0%
  Population Mitochondria Different-Phenotype (%): 82% and 88%
  Population Mitotic Cells (%): 33% and 34%
  Population Normal (%): 85% and 88%
  Population Pyknosed Nuclei (%): 24% and 16%
  Population Tubulin-Different-Phenotype (%): 75% and 57%
  Total Cell Count: 204 and 173
[2]; [4]
  Population Apoptotic (%): 78% and 75%
  Population Fragmented Nuclei (%): 14%
  Population Healthy Nuclei (%): 55% and 67%
  Population Hoechst High Intensity Objects (%): 30% and 41%
  Population Membrane Permeable-Phenotype (%): 1% and 10%
  Population Mitochondria Different-Phenotype (%): 83% and 85%
  Population Mitotic Cells (%): 21% and 25%
  Population Normal (%): 69% and 58%
  Population Pyknosed Nuclei (%): 30% and 18%
  Population Tubulin-Different-Phenotype (%): 80% and 72%
  Total Cell Count: 249 and 224
[2]; [5]
  Population Apoptotic (%): 91% and 77%
  Population Fragmented Nuclei (%): 10% and 13%
  Population Healthy Nuclei (%): 66% and 76%
  Population Hoechst High Intensity Objects (%): 14% and 15%
  Population Membrane Permeable-Phenotype (%): 0%
  Population Mitochondria Different-Phenotype (%): 80% and 86%
  Population Mitotic Cells (%): 8% and 22%
  Population Normal (%): 85% and 84%
  Population Pyknosed Nuclei (%): 22% and 10%
  Population Tubulin-Different-Phenotype (%): 61%
  Total Cell Count: 228 and 202
